Hits are enriched below; roughly 3.5% of the tested compounds scored in any of these assays.
RGS4 inh – human RGS4 inhibition; P49798; HEK293 M3R/RGS4 inducible, Fluo-4 calcium flux; hits give high values; triggered by carbachol at its EC20; B-score at 10 µM; actives 0.45% (n = 310,000); AID 463165;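 active = B-score, a plate-corrected calcium signal, over three deviations above library mean, with baseline fluorescence within five deviations of library mean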;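 note: RGS4 expression induced by doxycycline in cells with stable M3 receptor; B-score is computed from the integrated fluorescence ratio over baseline after carbachol; higher B-score means a larger calcium signal and so more RGS4 inhibition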
MrgX1 antag – blocks BAM8-22 activation of human MrgX1 receptor; actives 1.3% (n = 310,000); MRGX1-HEK293 calcium flux, Fluo-4, BAM8-22 antagonism; hits give low values; B-score at 10 µM; AID 588676;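 active = calcium-response B-score plate-corrected more than 3 library SD below zero, starting fluorescence within 5 deviations, no agonist response on first addition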;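 note: peak minus trough fluorescence over baseline after final BAM8-22 challenge near maximal dose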
Target sequence (Q96LB2 whole entry, looked up): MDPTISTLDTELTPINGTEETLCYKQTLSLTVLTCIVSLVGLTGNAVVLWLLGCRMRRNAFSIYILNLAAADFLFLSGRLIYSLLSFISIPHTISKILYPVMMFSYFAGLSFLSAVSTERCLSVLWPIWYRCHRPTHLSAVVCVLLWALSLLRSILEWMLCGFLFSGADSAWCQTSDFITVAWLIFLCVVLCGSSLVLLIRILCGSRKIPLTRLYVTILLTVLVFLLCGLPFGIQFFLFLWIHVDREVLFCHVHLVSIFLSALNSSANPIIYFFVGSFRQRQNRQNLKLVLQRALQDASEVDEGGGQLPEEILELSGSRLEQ
MrgX1 PAM – human MrgX1 positive allosteric modulation, primary screen | MrgX1-HEK293, Fluo-4 calcium flux, FDSS; hits give high values | B-score at 10 µM | actives 0.63% (n = 310,000);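 active = plate-corrected calcium response at least 3 library SD above typical, normal starting fluorescence, not activating the receptor alone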;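 note: compound read alongside a low EC10 to EC30 dose of BAM8-22 agonist; peak minus trough fluorescence over baseline measured at the second addition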
MrgX1 agonist – human MrgX1 receptor agonism, primary screen | MrgX1-HEK293 cells, Fluo-4 calcium fluorescence, agonist mode; hits give high values | B-score at 10 µM | actives 0.44% (n = 310,000) | AID 588627;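 active = calcium response B-score plate-corrected fluorescence ratio at least 3 library SD, with starting fluorescence B-score inside 5 SD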
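times = overnight plating, then 30 min 37 °C plus 30 min room-temperature dye loading | assay system = stable human MrgX1 HEK293 cell line | input = fifteen thousand cells per well | signal = kinetic calcium dye fluorescence, Fluo-4 NW | dosing = compound delivered in addition one of three | read-out = B-scored fluorescence response ratio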
RGS4 pot – RGS4 potentiation or activation | HEK293 M3R/inducible RGS4, carbachol calcium flux Fluo4; hits give low values | B-score at 10 µM | actives 0.92% (n = 310,000);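 active = B-score of the integrated calcium signal more than 4 SD below the library mean, with starting fluorescence not abnormally high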;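 note: negative B-score means reduced calcium response which marks RGS4 activation or potentiation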
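System – HEK293 FlpIn-TREx cells, stable M3R, doxycycline-inducible RGS4 · Reagent – ECmax carbachol challenge · Times – compound preincubation 20 min at room temperature before agonist · Technique – Fluo4 fluorescence kinetic imaging of calcium · Measure – B score of integrated Fluo4 ratio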
Starred values were filed as active, the others as inactive; i = inactive; x = no result shown.

SMILES	RGS4 inh	MrgX1 antag	MrgX1 PAM	MrgX1 agonist	RGS4 pot
COC(=O)c1ccc(/C=N/OCC(=O)NCc2ccc(F)cc2)cc1	i	-5.36*	i	i	i
CC(C)CC(=O)NC(NC(=S)Nc1sc2c(c1C#N)CCCC2)C(Cl)(Cl)Cl (stereo not drawn)	i	-4.51*	i	i	i
COc1ccccc1CNC(=O)c1nn(-c2ccc(C)cc2)c(=O)c2c1c1ccccc1n2C	i	-8.04*	i	i	i
CN(CC(=O)Nc1ccc(F)c(F)c1F)C(=O)CN1C(=O)C2CCCCC2C1=O (stereo not drawn)	i	i	i	i	i
CCOC(=O)C1=C(CC)Nc2ccccc2N=C1NC(=O)CCNC(C)=O	i	i	i	i	i
Cc1ccc(C(C)(C)NC(=O)C2CCC(=O)N(CC3CCCCC3)C2)cc1 (stereo not drawn)	i	i	i	i	i
CC(C)c1ccc(S(=O)(=O)/N=C2/C=C(Sc3ncn[nH]3)C(=O)c3ccccc32)cc1	x	i	8.63*	i	x
O=C(NN1C(=O)C2C(c3ccccc3)C=CC(c3ccccc3)C2C1=O)c1cccc(Br)c1 (stereo not drawn)	i	i	i	i	-10.1*
O=C(c1cc(-c2ccccc2)nc2ccccc12)N1CCN(c2ccccc2O)CC1	i	i	i	i	-7.12*
COc1ccc(CNC(=O)[C@@H](NC(=O)C2CCN(C(=O)[C@@H](N)CC(C)C)CC2)C(C)C)cc1	i	i	i	i	i
Cc1ccc(N2CC(C(=O)N3CCOCC3)CC2=O)cc1Cl (stereo not drawn)	i	i	i	i	i
COc1ccc(C(CC(=O)c2ccccc2)CC(=O)c2ccccc2)cc1OC	i	-6.66*	i	i	i
CCOc1cc(N2CCOCC2)c(OCC)cc1NC(=O)CN1C(=O)NC(C)(C2CC2)C1=O (stereo not drawn)	i	-4.75*	i	i	i
CC(C)(C)OC(=O)N1CCC(c2c(C(=O)NCC3CCN(C4CCCC4)C3)cnn2-c2ccc(F)cc2)CC1 (stereo not drawn)	i	i	i	i	i
O=C(Nc1cccc(S(=O)(=O)N2CCCC2)c1)c1ccc2c(=O)n3c(nc2c1)CCCCC3	i	i	i	i	i
COc1cc(/C=N/NC(=O)NC23CC4CC(CC(C4)C2)C3)ccc1OCC(N)=O	i	i	i	i	-8.1*
COc1cc(N2CCCC2)c(OC)cc1/C=C(/C#N)c1ccc(Br)cc1	i	-4.59*	i	i	i
NS(=O)(=O)c1ccc(Oc2ccc(S(N)(=O)=O)cc2)cc1	i	i	i	i	i
COC(=O)c1ccc2c(c1)C(C)(C)C(/C=C/c1ccccc1O)=[N+]2C	i	i	i	i	-7.25*
NC(N)=NC(=O)c1nc(Cl)c(N)nc1N	i	i	i	i	i
CCCc1nc2ccccc2c(=O)n1NC(=O)c1c(O)c2ccccc2n(C)c1=O	i	i	10.2*	i	i
CC12CC(NC(=O)N1c1cccc(C(=O)NCc3ccc4c(c3)OCO4)c1)c1cc(Cl)ccc1O2 (stereo not drawn)	i	-6.96*	i	i	i
C=CCN(CC(O)c1cccc([N+](=O)[O-])c1)C(C)CCc1ccccc1 (stereo not drawn)	i	i	15.9*	i	i
CCCCN(CCCC)CCCN1CC(=O)N2[C@@H](Cc3c([nH]c4ccccc34)C2(C)C)C1=O	i	i	i	i	-8.44*
C=CCn1c(SCC(=O)OC)nc2sc3c(c2c1=O)CCN(C)C3	i	i	i	i	i
CCc1nc(SCc2ccccc2C)n[nH]1	i	i	i	i	i
CCOc1ccc(C(=O)C(CCC(CN(C)C)C(=O)c2ccc(OCC)cc2)CN(C)C)cc1 (stereo not drawn)	i	x	x	x	-7.95*
O=C(COC(=O)c1ccccc1NCCO)Nc1cc(C(F)(F)F)ccc1N1CCOCC1	i	i	i	i	i
N#CCC(N)=C(C#N)C#N	i	-7.19*	i	i	i
